From PubChem BioAssay
Shown are actives, neighbours in structure and some others; about 1.9% of the full set was active somewhere.
DNMT1 block: blocks human DNA methyltransferase DNMT1; P26358; DNMT1 molecular beacon, Hinp1I cleavage, fluorescence; inhibition (reported as % activation of signal), % at 10 µM; 0.83% of 360,000 active; in the data active = inhibition above about 50%
LMPTP inh: blocks human LMPTP phosphatase. AID 651560. inhibition, % at 20 µM. P24666. 0.22% of 360,000 active. recombinant LMPTP-A, OMFP fluorogenic substrate, fluorescence intensity;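 active = compounds that cut the enzyme signal by at least half of the control window in the single-dose screen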;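 also: plate controls were DMSO wells with enzyme plus substrate for no effect and substrate without enzyme for full effect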
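Material: LMPTP-A; amount: 0.625 nM enzyme; doses: single 20 µM dose; times: reaction 50 min, room temperature, dark; technique: fluorescence intensity of OMFP turnover product; benchmarks: no-enzyme and uninhibited controls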
STEP block: blocks human striatal-enriched tyrosine phosphatase; P54829; recombinant STEP, OMFP fluorogenic substrate, fluorescence; inhibition, % at 20 µM; 0.25% of 360,000 active; AID 588621;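 active = inhibition at 20 µM, scaled per plate between control wells, above about 37%, limit read from the data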;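 also: 0% = DMSO with enzyme and substrate and 100% = substrate only without enzyme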
Target sequence (P54829 whole entry, looked up): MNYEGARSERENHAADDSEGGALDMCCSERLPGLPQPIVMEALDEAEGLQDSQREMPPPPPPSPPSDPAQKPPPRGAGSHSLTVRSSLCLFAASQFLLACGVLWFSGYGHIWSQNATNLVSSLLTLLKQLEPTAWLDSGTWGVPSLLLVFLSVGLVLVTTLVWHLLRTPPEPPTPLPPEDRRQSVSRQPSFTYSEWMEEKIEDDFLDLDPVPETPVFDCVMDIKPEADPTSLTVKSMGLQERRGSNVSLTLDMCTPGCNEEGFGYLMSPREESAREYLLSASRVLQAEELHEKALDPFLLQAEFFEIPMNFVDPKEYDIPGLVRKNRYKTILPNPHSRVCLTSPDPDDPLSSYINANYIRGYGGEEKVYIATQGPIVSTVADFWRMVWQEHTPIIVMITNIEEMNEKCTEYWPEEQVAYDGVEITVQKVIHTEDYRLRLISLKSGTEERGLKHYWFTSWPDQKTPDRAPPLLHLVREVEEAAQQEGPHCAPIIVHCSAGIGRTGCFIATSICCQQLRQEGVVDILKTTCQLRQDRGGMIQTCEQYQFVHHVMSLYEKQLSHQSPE
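Assay system: isolated STEP enzyme / Timing: 20 min at room temperature, dark / Doses: 20 µM, 1% DMSO / Technique: fluorescence intensity, excitation 480 nm, emission 540 nm / Reagent: fluorogenic phosphatase substrate OMFP at 25 µM final / Measure: percent inhibition scaled to no-enzyme and uninhibited-enzyme controls, plate-pattern corrected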
Scp-1 inhibitor: blocks human Scp-1 phosphatase activity. AID 493091. 0.88% of 340,000 active. Q9GZU7. inhibition, % at 20 µM. Recombinant Scp1, phosphopeptide, malachite green phosphate absorbance;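 active = inhibition above about 50% at 20 µM, limit read from the data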;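 also: plate controls were DMSO wells with enzyme for no effect and wells lacking enzyme for full effect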
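Test system: SCP-1 phosphatase catalytic domain, residues 76-261 | Compound dosing: One concentration, 20 µM, with 1.0% DMSO | Schedule: 45 min room-temperature reaction, 5 min colour, 30 min stabiliser | Detection: Absorbance at 630 nm | Read-out basis: % inhibition of SCP-1 phosphate liberation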
SUMO1 PPI mod: alters human SUMO1 binding to SIM partners; inhibition, % at 20 µM; SUMO1 binding to a labelled peptide, TR-FRET, 1 h; 0.33% of 360,000 active; in the data active = inhibition above about 37%
Target sequence (P63165 whole entry, looked up): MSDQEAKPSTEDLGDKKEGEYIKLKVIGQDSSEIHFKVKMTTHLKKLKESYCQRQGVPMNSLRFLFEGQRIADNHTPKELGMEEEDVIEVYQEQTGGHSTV
CSN deneddyl inh: CSN deneddylation inhibition | inhibition, % at 12.5 µM | Purified CSN, SCF-Nedd8-OG deneddylation, fluorescence polarization | 0.38% of 360,000 active;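 active = pattern-corrected inhibition above about 35%, with an unprinted fluorescence ratio check between 0.5 and 1.5, limit read from the data, passing the limit was not always enough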;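 also: 0% = enzyme with substrate and 100% = substrate without enzyme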
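Assay system: purified human Csn5 enzyme expressed in HEK293T cells; Input: 0.24 nM Csn5 enzyme, final concentration; Reagent: 10 nM SCFSkp2-Nedd8OG; Compound dosing: 12.5 µM single point; Times: reaction 90 min, room temperature; Technique: fluorescence polarization readout.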
DNMT1 interf DR: counter-screen for DNMT1 inhibitors: spectral interference, dose response; shares compounds with DNMT1 block; molecular beacon fluorescence; IC50, µM; 200 tested, under 10 active; AID 602382; call rule not given here
DNMT1 inh conf: confirmation of human DNMT1 inhibitors; shares compounds with DNMT1 block; DNMT1 molecular beacon HinP1I cleavage, fluorescence; inhibition, % at 10 µM; 8% of 2,300 active;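 active = average inhibition of at least 30% in the single-concentration confirmation test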
Beacon interf: counter-screen for DNMT1 inhibitors: spectral interference | AID 602387 | shares compounds with DNMT1 block | 1% of 2,300 active | activation (fluorescence interference), % at 10 µM | DNMT1 molecular beacon spectral interference counterscreen, fluorescence 485/520;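 active = activation of at least 30% at 10 µM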;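 also: DNMT1 catalytic domain with a HinP1I cleavage step and a FAM/dabcyl DNA beacon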
* hit, by the source's call; / = not tested or not shown.

SMILES	DNMT1 block	LMPTP inh	STEP block	Scp-1 inhibitor	SUMO1 PPI mod	CSN deneddyl inh	DNMT1 inh conf	Beacon interf	others
CCCSC1=N/C(=C\C=C\c2ccco2)C(=O)S1	106*	56*	17	69*	32	59	9	3
COc1ccccc1NOC(=O)CCOc1ccccc1	0	2	0	-18	1	2	/	/
Cc1nn(-c2ccccc2)c(C)c1/C=N/NC(=O)c1cc(-c2ccc(Cl)s2)[nH]n1	-8	3	-2	-2	3	-1	/	/
COc1ccc(CCN2CC(C(=O)OCC(=O)Nc3c(C)nn(-c4ccccc4)c3C)CC2=O)cc1OC (stereo not drawn)	86*	0	1	1	6	1	4	4
Nc1cccc(N2C(=O)c3cccc4c(N)ccc(c34)C2=O)c1	40	-2	-32	-8	-68	-76	/	/
COCc1nnc(NS(=O)(=O)c2c(C)cc(C)cc2C)s1	0	-2	-3	-2	-1	5	/	/
O=C(NCc1ccc2c(c1)OCO2)c1cc2ncc(Br)cn2n1	71*	52*	0	72*	2	-2	4	0
O=C(COC(=O)c1cc(NS(=O)(=O)c2cccs2)ccc1O)Nc1ccc(F)c(F)c1F	-5	2	-2	-11	4	3	/	/
COc1ccc(C(=O)Nc2ccc(N3CCCCC3)cc2)cc1Br	-5	1	0	-10	-1	-11	/	/
Cc1cc2cc(CNC(=O)Nc3ccccc3)ccc2n1C	54*	6	3	3	-6	-2	2	5
CN(CC(=O)Nc1ccccc1Cl)C(=O)COC(=O)c1ccc([N+](=O)[O-])s1	65*	-1	2	5	16	11	-2	-6
Cc1ccc2nc(-c3ccccc3)c(-c3ccccc3)nc2c1	3	1	2	-3	-14	3	/	/
COc1ccc(NC2CCCN(C(=O)c3ccc(C)c(N4CCNC4=O)c3)C2)cc1 (stereo not drawn)	-2	0	1	-4	1	-4	/	/
O=C(c1ccccc1)c1ccc(O)c(O)c1O	78*	51*	32	66*	20	59	7	-3
COC(=O)c1sc(N2C(=O)c3oc4ccccc4c(=O)c3C2c2cccs2)nc1C (stereo not drawn)	60*	-2	-3	1	-11	-4	2	-3
COc1ccc(-n2nc(C(=O)Nc3ccc(OC)c(OC)c3)c3c4ccccc4n(C)c3c2=O)cc1	60*	3	3	-3	-4	48*	2	4
Nc1c(C=C2C=CC(=O)C=C2)c(=O)nc2sc(CC(=O)N3CCCC3)nn12	3	-1	-1	-6	-10	3	/	/
O=C(c1ccc(Cl)cc1)C1CCCN(Cc2cccn2-c2ccccn2)C1 (stereo not drawn)	1	-1	-2	-2	1	3	/	/
ClC(Cl)(Cl)c1nc(N/N=C/c2ccncc2)c2ccccc2n1	55*	0	-2	-4	-2	1	6	7
Cc1cc(C(=O)NNC(=O)/C=C/c2ccco2)c(C)o1	88*	0	0	66*	14	22	26	5
O=C(NC(=Nc1nc2ccccc2o1)NC(=O)c1ccccc1)c1ccccc1	29	1	1	26	0	1	/	/
CC(C)C(NC(=O)c1ccc2c(c1)OCO2)C(=O)N/N=C/c1cccs1 (stereo not drawn)	60*	0	0	5	-5	-2	1	0
CCOc1ccc(S(=O)(=O)N2CCCCC2)cc1NC(=O)c1ccccc1	-5	0	4	-13	1	-2	/	/
O=C(N/N=C/c1c[nH]c2ccccc12)c1ccc(Cl)cc1	-4	2	-1	0	-8	-2	/	/
O=C(O)c1cccc(-c2noc(-c3cccc(Cl)c3)n2)c1	83*	-1	3	-6	14	1	0	2
SMILES	DNMT1 block	LMPTP inh	STEP block	Scp-1 inhibitor	SUMO1 PPI mod	CSN deneddyl inh	DNMT1 inh conf	Beacon interf	others
O=C(O)C1C=CCC(C(=O)O)C1 (stereo not drawn)	98*	0	-2	/	-2	3	3	5
O=S(=O)(c1cc(O)ccc1O)c1cccc2c(S(=O)(=O)c3cc(O)ccc3O)cccc12	95*	75*	84*	69*	58*	49	83*	3	DNMT1 interf DR=>99
CC(=O)c1oc2ccccc2c1NC(=O)COC(=O)c1ccc(-n2nc(C)cc2C)cc1	54*	19	0	16	-1	2	1	3
CN(CC1CCCO1)S(=O)(=O)c1ccc(C(=O)Nc2nc3cc4c(cc3s2)OCO4)cc1 (stereo not drawn)	64*	-1	1	-14	8	2	3	6
C=CCn1c(COc2ccc(Cl)cc2)nnc1SCC(=O)c1c(N)n(C)c(=O)n(C)c1=O	73*	17	4	-7	-2	-7	4	2
CCN(CC)S(=O)(=O)c1cccc(C(=O)N/N=C/c2ccc([N+](=O)[O-])o2)c1	-6	-1	0	-2	-12	0	/	/
c1ccc(-c2onc(-c3ccco3)c2-c2ccc3[nH]ccc3c2)cc1	-25	4	-3	-7	8	4	/	/
Cc1ccc2c(NC(=O)c3ccco3)cccc2n1	-6	2	0	-5	-3	0	/	/
COc1cc(OC)cc(-c2noc(-c3csc([C@@H]4C[C@H](O)[C@@H](CO)O4)n3)n2)c1	1	-1	1	/	0	-10	/	/
CC1CCN(S(=O)(=O)c2ccc(NC(=O)Cn3nnc(-c4ccccc4)n3)cc2)CC1	56*	0	3	-3	2	4	5	9
Cc1cc[n+](CC(=O)c2ccc(NC(=O)c3ccccc3)cc2)c2ccccc12	53*	8	-1	2	-23	7	2	1
O=c1c(/C=N/Nc2ccccc2)c(Sc2nnnn2-c2ccccc2)nc2ccccn12	-5	4	-17	-7	-22	45	/	/
